The values that follow come from ChEMBL document CHEMBL1125455, “Novel anthraquinone inhibitors of human leukocyte elastase and cathepsin G” (J Med Chem, 1992).

Assay [1] addresses Chymotrypsinogen A (Bos taurus) (UniProt P00766). In words: Inhibitory activity against Chymotrypsinogen at 53 uM concentration. Put shortly: (§1)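 Percent inhibition of enzyme activity at a single inhibitor concentration. Assays run at 25 °C in 0.1 M HEPES, 0.5 M NaCl, pH 7.5, with 9-11% DMSO. The method otherwise follows an earlier report.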
In assay [2] the target is T1, Neutrophil elastase (Homo sapiens) (UniProt P08246).
T1 sequence (whole entry): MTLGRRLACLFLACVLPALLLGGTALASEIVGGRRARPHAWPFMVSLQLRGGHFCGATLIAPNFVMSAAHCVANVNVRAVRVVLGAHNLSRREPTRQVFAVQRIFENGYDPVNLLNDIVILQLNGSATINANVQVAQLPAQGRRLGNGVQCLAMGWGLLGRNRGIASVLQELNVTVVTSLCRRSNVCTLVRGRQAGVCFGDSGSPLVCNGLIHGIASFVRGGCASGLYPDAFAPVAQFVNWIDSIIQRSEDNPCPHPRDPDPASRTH
The assay can be described thus: Inhibitory activity against Human Leukocyte Elastase (HLE) at 53 uM concentration. In outline:
as §1

For assay [3], the target named is T2, Cathepsin G (Homo sapiens) (UniProt P08311).
T2 sequence (whole entry): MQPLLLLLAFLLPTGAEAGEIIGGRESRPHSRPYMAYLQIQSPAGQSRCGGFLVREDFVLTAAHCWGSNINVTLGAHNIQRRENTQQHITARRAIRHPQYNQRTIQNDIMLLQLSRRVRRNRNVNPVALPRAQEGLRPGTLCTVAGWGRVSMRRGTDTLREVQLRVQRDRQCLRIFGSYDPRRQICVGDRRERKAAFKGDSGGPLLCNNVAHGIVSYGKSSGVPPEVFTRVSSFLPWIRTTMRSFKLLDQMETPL
In words: Inhibitory activity against Cathepsin G (CatG) at 53 uM concentration. In outline:
as §1

Assay [4] concerns the target T3, Chymotrypsin-like elastase family member 2A (Sus scrofa) (UniProt P08419).
T3 sequence (whole entry): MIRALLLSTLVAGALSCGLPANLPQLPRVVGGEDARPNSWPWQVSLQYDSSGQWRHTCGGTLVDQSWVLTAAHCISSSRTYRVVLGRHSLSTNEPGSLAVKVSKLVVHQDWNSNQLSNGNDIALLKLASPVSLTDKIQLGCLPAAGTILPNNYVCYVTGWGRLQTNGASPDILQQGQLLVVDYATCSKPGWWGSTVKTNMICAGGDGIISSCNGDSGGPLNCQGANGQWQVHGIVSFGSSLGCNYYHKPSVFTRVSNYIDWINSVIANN
The assay can be described thus: Inhibitory activity against Porcine Pancreatic Elastase (PPE) at 53 uM concentration; NI = no inhibition. Put shortly: as §1

The target in assay [5] is T4, Neutrophil elastase (Homo sapiens, UniProt P08246).
T4 sequence (P08246 whole entry): T1 sequence (whole entry)
In words: Compound was tested for the enzyme inhibitory activity against Human Leukocyte Elastase (HLE) at 53 uM concentration. Put shortly:
as §1

Assay [6] addresses Chymotrypsinogen A (Bos taurus) (UniProt P00766). The assay can be described thus: Inhibitory activity against Chymotrypsinogen at 29 uM concentration; NI = no inhibition.
Assay [7] has as its target T3, Chymotrypsin-like elastase family member 2A (Sus scrofa). The assay can be described thus: Inhibitory activity against Porcine Pancreatic Elastase (PPE) at 29 uM concentration; NI = no inhibition.
In assay [8] the target is T1, Neutrophil elastase (Homo sapiens). In words: Inhibitory activity against Human Leukocyte Elastase (HLE) at 29 uM concentration; NI = no inhibition.
The target in assay [9] is T2, Cathepsin G (Homo sapiens). In words: Inhibitory activity against Cathepsin G (CatG) at 29 uM concentration.
The target in assay [10] is T1, Neutrophil elastase (Homo sapiens). The assay can be described thus: Inhibitory activity against Human Leukocyte Elastase (HLE) at 52 uM concentration.
Assay [11] deals with T4, Neutrophil elastase. In words: Compound was tested for the enzyme inhibitory activity against Human Leukocyte Elastase (HLE) at 52 uM concentration.
The target in assay [12] is T3, Chymotrypsin-like elastase family member 2A (Sus scrofa). In words: Inhibitory activity against Porcine Pancreatic Elastase (PPE) at 52 uM concentration; NI = no inhibition.
Assay [13] has as its target Chymotrypsinogen A (Bos taurus) (UniProt P00766). The assay can be described thus: Inhibitory activity against Chymotrypsinogen at 52 uM concentration; NI = no inhibition.
For assay [14], the target named is T1, Neutrophil elastase (Homo sapiens). In words: Inhibitory activity against Human Leukocyte Elastase (HLE) at 65 uM concentration.
The target of assay [15] is T2, Cathepsin G (Homo sapiens). In words: Inhibitory activity against Cathepsin G (CatG) at 65 uM concentration.
The target in assay [16] is T3, Chymotrypsin-like elastase family member 2A (Sus scrofa). In words: Inhibitory activity against Porcine Pancreatic Elastase (PPE) at 65 uM concentration; NI = no inhibition.
Assay [17] concerns the target T4, Neutrophil elastase. In words: Compound was tested for the enzyme inhibitory activity against Human Leukocyte Elastase (HLE) at 65 uM concentration.
For assay [18], the target named is T1, Neutrophil elastase (Homo sapiens). The assay can be described thus: Inhibitory activity against Human Leukocyte Elastase (HLE) at 28 uM concentration.
Assay [19] concerns the target Chymotrypsinogen A (Bos taurus) (UniProt P00766). In words: Inhibitory activity against Chymotrypsinogen at 28 uM concentration; NI = no inhibition.
The target of assay [20] is T2, Cathepsin G (Homo sapiens). The assay can be described thus: Inhibitory activity against Cathepsin G (CatG) at 28 uM concentration.
Assay [21] addresses T3, Chymotrypsin-like elastase family member 2A (Sus scrofa). In words: Inhibitory activity against Porcine Pancreatic Elastase (PPE) at 28 uM concentration; NI = no inhibition.
In assay [22] the target is T4, Neutrophil elastase. The assay can be described thus: Compound was tested for the enzyme inhibitory activity against Human Leukocyte Elastase (HLE) at 28 uM concentration.
The target in assay [23] is Chymotrypsinogen A (Bos taurus) (UniProt P00766). In words: Inhibitory activity against Chymotrypsinogen at 28 uM concentration.
Assay [24] shares this target. The assay can be described thus: Inhibitory activity against Chymotrypsinogen at 55 uM concentration.
Assay [25] has as its target T1, Neutrophil elastase (Homo sapiens). In words: Inhibitory activity against Human Leukocyte Elastase (HLE) at 55 uM concentration.
Assay [26] deals with T3, Chymotrypsin-like elastase family member 2A (Sus scrofa). The assay can be described thus: Inhibitory activity against Porcine Pancreatic Elastase (PPE) at 55 uM concentration; NI = no inhibition.
Assay [27] deals with T2, Cathepsin G (Homo sapiens). The assay can be described thus: Inhibitory activity against Cathepsin G (CatG) at 55 uM concentration.
Assay [28] concerns the target T4, Neutrophil elastase. In words: Compound was tested for the enzyme inhibitory activity against Human Leukocyte Elastase (HLE) at 55 uM concentration.
Assay [29] has as its target Chymotrypsinogen A (Bos taurus) (UniProt P00766). In words: Inhibitory activity against Chymotrypsinogen at 56 uM concentration; NI = no inhibition.
For assay [30], the target named is T1, Neutrophil elastase (Homo sapiens). The assay can be described thus: Inhibitory activity against Human Leukocyte Elastase (HLE) at 56 uM concentration; NI = no inhibition.
In assay [31] the target is T2, Cathepsin G (Homo sapiens). In words: Inhibitory activity against Cathepsin G (CatG) at 56 uM concentration; NI = no inhibition.
The target of assay [32] is T3, Chymotrypsin-like elastase family member 2A (Sus scrofa). In words: Inhibitory activity against Porcine Pancreatic Elastase (PPE) at 56 uM concentration; NI = no inhibition.
The target in assay [33] is T4, Neutrophil elastase. In words: Compound was tested for the enzyme inhibitory activity against Human Leukocyte Elastase (HLE) at 30 uM concentration.
Assay [34] concerns the target T2, Cathepsin G (Homo sapiens). The assay can be described thus: Inhibitory activity against Cathepsin G (CatG) at 30 uM concentration.
In assay [35] the target is T1, Neutrophil elastase (Homo sapiens). The assay can be described thus: Inhibitory activity against Human Leukocyte Elastase (HLE) at 30 uM concentration.
Assay [36] deals with T3, Chymotrypsin-like elastase family member 2A (Sus scrofa). The assay can be described thus: Inhibitory activity against Porcine Pancreatic Elastase (PPE) at 30 uM concentration; NI = no inhibition.
Assay [37] deals with Chymotrypsinogen A (Bos taurus) (UniProt P00766). The assay can be described thus: Inhibitory activity against Chymotrypsinogen at 27 uM concentration.
The target of assay [38] is T2, Cathepsin G (Homo sapiens). In words: Inhibitory activity against Cathepsin G (CatG) at 27 uM concentration.
The target of assay [39] is T4, Neutrophil elastase. In words: Compound was tested for the enzyme inhibitory activity against Human Leukocyte Elastase (HLE) at 27 uM concentration.
Assay [40] deals with T1, Neutrophil elastase (Homo sapiens). As to conditions: 27 uM.
The target of assay [41] is T3, Chymotrypsin-like elastase family member 2A (Sus scrofa). In words: Inhibitory activity against Porcine Pancreatic Elastase (PPE) at 27 uM concentration; NI = no inhibition.

Calls of active or inactive are those of the source. The rule behind the calls is not given here.

Take `Cc1cc(O)c2c(c1)C(=O)c1cc(O)cc(O)c1C2=O` [EMODIN]: the figures for the inhibition in assay [1], in assay [2] and in assay [3] were 2%, 55% and 42%, respectively. Besides, the inhibition result in assay [4] is “inactive”. Further, the IC50 in [5] was 52 µM.

Turning to `COc1cc(OC)c2c(c1)C(=O)c1cc(CBr)cc(OC)c1C2=O`, the inhibition entry in assay [6], in [7] and in assay [8] was “inactive” each time. For the same compound, the inhibition in assay [9] stood at 14%.

In assay [10], `CC(=O)Oc1cc(OC(C)=O)c2c(c1)C(=O)c1ccc(C)c(OC(C)=O)c1C2=O` showed an inhibition of 96%. The same compound displayed an IC50 in [11] of 12 µM. The inhibition result in [12] and in assay [13] was “inactive” in each case.

Consider `COc1cc(O)c2c(c1)C(=O)c1cc(C)cc(O)c1C2=O` [PHYSCION], for which the inhibition in assay [14] was determined as 100%; in [15], 39%. In assay [16], the inhibition entry is “inactive”. For the same compound, the midpoint of inhibition in assay [17], the IC50, lay at 6.2 µM.

Turning to `Cc1cc(O)c2c(c1)C(=O)c1cccc(O)c1C2=O` [CHRYSOPHANOL], the figures for the inhibition in [18] and in assay [20] were 79% and 39%, respectively. Further, the inhibition entry in assay [19] and in assay [21] was “inactive” each time. 18 µM corresponded to half-maximal inhibition in [22] (IC50).

As for `CC(=O)Oc1cc(OC(C)=O)c2c(c1)C(=O)c1cc(CBr)cc(OC(C)=O)c1C2=O`, the inhibition in assay [18] is 28%; in assay [23], 3%; in [20], 9%. In [21], the inhibition result was “inactive”.

Turning to `Cc1ccc2c(c1O)C(=O)c1c(O)cc(O)cc1C2=O`, the inhibition in assay [24] was 5%; in assay [25], 100%; in assay [27] it was 13%. In addition, the inhibition entry in assay [26] is “inactive”. The compound also registered an IC50 in assay [28] of 21 µM.

Turning to `CC(=O)Oc1cccc2c1C(=O)c1c(OC(C)=O)cc(C)cc1C2=O`, the inhibition result in assay [29], in assay [30], in [31] and in assay [32] was “inactive” in each case.

Take `COc1cc(OC)c2c(c1)C(=O)c1cc(C(Br)Br)cc(OC)c1C2=O`: it took 17 µM to reach half-maximal inhibition in assay [33] (IC50). The inhibition was found to be 24% in assay [34] and 61% in assay [35]. For the same compound, the inhibition entry in assay [36] was “inactive”.

In the case of `COc1cc(OC)c2c(c1)C(=O)c1ccc(C)c(O)c1C2=O`, the figures for the inhibition in [37], in [38] and in [40] were 7%, 4% and 80%, respectively. Moreover, the IC50 in [39] stood at 13 µM. In addition, the inhibition result in [41] is “inactive”.
